Test results as given in ChEMBL document CHEMBL1124897, “(1-Pyrenylmethyl)amino alcohols, a new class of antitumor DNA intercalators. Discovery and initial amine side chain structure-activity studies” (1990).

Legend:
Assay type in all cases: functional, Mus musculus
[1] = system: P388; test: In vivo antitumor activity against murine lymphocytic leukemia P388 measured as optimal dose
In short: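 Male CD2-F1 mice (20 ± 3 g) implanted ip with 1 × 10^6 viable P388 cells on day 0. Compound given ip as aqueous suspension or solution in 0.9% NaCl or 5% dextrose on days 1, 5 and 9, dosed per mg/kg body weight. Several doses bracketing LD20 were tested, six mice per dose. %ILS was calculated from median day of death of treated versus control mice. Values are optimal from at least two experiments.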

[2] = system: P388; test: In vivo antitumor activity against murine lymphocytic leukemia P388 measured as percent increase in life span
In short: (§1)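 Male CD2-F1 mice (20 ± 3 g) implanted ip with 1 × 10^6 viable P388 cells on day 0. Drug given ip as aqueous suspension or solution in 0.9% NaCl or 5% dextrose on days 1, 5 and 9, dosed per body weight in mg/kg. Several dose levels bracketing the LD20 were tested, six mice per dose. Deaths before the control median day of death were counted as drug toxicity.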

[3] = system: P388; test: In vivo antitumor activity against murine lymphocytic leukemia P388 measured as lethal dose […]; set-up: unit: mg/kg; in short: as §1

`Cl.OCC(O)C(CO)NCc1ccc2ccc3cccc4ccc1c2c34` (stereo not drawn) gave an Optimal dose [1] of 125 mg/kg, an ILS [2] of 25% and an LD20 [3] of 140.
